# Screens (PubChem)
# Shown are actives, neighbours in structure and some others; about 1.4% of the full set was active somewhere.
# Tb MetRS inh: blocks T. brucei methionyl-tRNA synthetase activity; purified T. brucei MetRS, ATP depletion, Kinase-Glo luminescence; inhibition, % at 11.9 µM; actives 0.4% (n = 360,000);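 active = inhibition above a per-plate cutoff of the control wells' mean inhibition plus 3 SD, cut at about 5.5% in these data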;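 note: 0% = DMSO wells median and 100% = median of wells with control inhibitor compound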
#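 Material: T. brucei methionyl-tRNA synthetase, purified; reagent: substrates ATP, L-methionine and bulk Escherichia coli tRNA; dosing: 11.9 µM single point; timing: 15 min plus 2 h at 25 °C; detection: luminescence of leftover ATP; evaluation: % inhibition; control set: DMSO-only wells as low control; replicates: singlicate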
# Yeast superoxide: lowers age-related superoxide in aged yeast cells; S. cerevisiae aged cells, superoxide DHE fluorescence; active compounds read low; AID 2690; actives 0.18% (n = 330,000); superoxide response (% of plate mean), % at 10 µM;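 active = superoxide response under a set limit, about three screen SD below normal, cut at about 65% in these data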;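 note: yeast aged for seven days with compound at 30 °C before DHE staining; 100% = average MFI of all compound-treated wells on the plate with controls excluded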
# IDE inh: inhibitors of human insulin-degrading enzyme in cells. P14735. actives 0.41% (n = 320,000). HEK cells, FAbetaB cleavage, fluorescence polarization. AID 434962. inhibition, % at 5.59 µM;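 active = percent inhibition above the average of all tested compounds plus 3 SD, set per screening campaign, cut at about 16% in these data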;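 note: IDE supplied by intact live HEK cells; FP after avidin binding of uncleaved biotin substrate so inhibition keeps polarization high; 0% = DMSO wells and 100% = 60 µM reference IDE inhibitor Ii1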
# HDAC3 inhib: blocks human histone deacetylase 3. recombinant HDAC3, fluorogenic peptide/trypsin coupled, fluorescence. inhibition, % at 8.3 µM. actives 0.15% (n = 320,000). AID 2718; in the data active = inhibition above about 26%, passing the limit was not always enough
# Target sequence (O15379 whole entry, looked up): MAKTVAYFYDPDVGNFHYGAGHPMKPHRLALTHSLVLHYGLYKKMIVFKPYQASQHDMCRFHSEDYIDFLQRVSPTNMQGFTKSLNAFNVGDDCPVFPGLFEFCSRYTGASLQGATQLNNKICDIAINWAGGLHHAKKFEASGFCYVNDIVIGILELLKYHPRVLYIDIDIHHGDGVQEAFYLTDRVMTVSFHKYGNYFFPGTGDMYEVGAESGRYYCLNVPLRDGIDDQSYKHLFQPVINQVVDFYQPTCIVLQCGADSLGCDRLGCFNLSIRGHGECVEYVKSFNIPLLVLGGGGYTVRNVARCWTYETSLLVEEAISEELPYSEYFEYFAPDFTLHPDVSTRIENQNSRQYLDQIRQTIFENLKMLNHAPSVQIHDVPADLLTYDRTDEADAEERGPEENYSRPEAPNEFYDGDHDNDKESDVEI
# Efflux pump mplx: blocks antifungal efflux pumps in multiplex yeast assay; S. cerevisiae Candida pump triplex, Nile Red efflux; inhibition, % at 10 µM; actives 0.44% (n = 330,000); AID 485275;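 active = plate passing quality check with inhibition over a set limit, or well fluorescence over plate mean plus 4 SD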;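 note: Nile Red retained in pooled yeast measured as flow cytometry median fluorescence; 0% = buffer negative control and 100% = Enniatin B positive control; higher means more Nile Red kept so more efflux inhibition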
# IDE act: IDE (human) activation, cell-based | actives 0.073% (n = 340,000) | HEK cells, FAbeta-B cleavage, fluorescence polarization; 0% vehicle, 100% cell-free pure enzyme wells | P14735 | AID 493087 | activation, % at 5.96 µM;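 active = activation above the mean of all tested compounds plus 3 SD, set per screening campaign, cut at about 17% in these data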
# CR mimetic CP: yeast aging superoxide inhibition, cherry pick confirmation; shares compounds with Yeast superoxide; S. cerevisiae aging, superoxide DHE fluorescence; active compounds read low; superoxide response (% of plate), % at 10 µM; actives 1% (n = 850); AID 434994;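 active = superoxide signal below 65% of the plate average of sample wells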;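 note: cells aged with compound for 7 days at 30 degrees C before staining; 100% equals mean DHE fluorescence of all compound wells on the plate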
# DHE counter: compound alters DHE oxidation or fluorescence in yeast; S. cerevisiae BY4741, flow cytometry; active compounds read low; fluorescence response, % at 10 µM; AID 435000; shares compounds with Yeast superoxide; 850 tested, under 10 active;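 active = fluorescence response below 15%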;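 note: percent of the mean fluorescence averaged over all compound wells on the plate; lower means stronger quenching of DHE signal or ROS scavenging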
# An asterisk follows results filed as active; ? = inconclusive; . = not tested or not shown.
SMILES,Tb MetRS inh,Yeast superoxide,IDE inh,HDAC3 inhib,Efflux pump mplx,IDE act,CR mimetic CP,DHE counter
O=C(Nc1ccc(Cl)cc1)[C@@H]1[C@@H]2C(=O)N(c3ccc(Cl)cc3)C(=O)[C@@H]2[C@H]2C=CC=NN21,3,64*,-5,-13,0,1,99,93
COc1ccc(-c2csc(C(O)c3cccc(OC)c3)n2)cc1 (stereo unspecified),0,.,.,.,.,.,.,.
CCOc1ccc2nc(SCC(=O)c3ccc(O)cc3O)sc2c1,0,50*,1,-2,1,3,101,94
COC(=O)c1cc(Sc2c(Cl)cccc2Cl)ccn1,-1,81,8,5,0,-22,.,.
O=C(CC1N=C2c3ccccc3N=C(SCc3ccc(F)cc3)N2C1=O)NCc1ccco1 (stereo unspecified),0,85,6,-7,0,-6,.,.
N#C/C(=N\Nc1cccc(C(F)(F)F)c1)C(=O)c1ccsc1,-1,64*,0,-7,0,9,108,106
CC(C)CCn1nnnc1CN1CCN(c2ccccc2)CC1,0,98,1,-6,0,18*,.,.
CSc1ccccc1OCc1cc(C(=O)NCCn2nc(C)cc2C)no1,0,102,-5,-5,0,34*,.,.
Cc1cc(SCC(=O)N2CCCC2=O)nc2c(C)cccc12,0,84,8,-3,0,-1,.,.
N#Cc1c(NC(=O)c2ccccc2Cl)n(Cc2ccccc2)c2nc3ccccc3nc12,6.8*,86,-3,-3,-1,-4,.,.
CNc1ncnc2c1ncn2[C@H]1CN(CCN2CCOCC2)C[C@@H](CO)O1,0,.,.,.,.,.,.,.
COc1cc(NC(=O)CSc2ccc(-c3ccccn3)nn2)cc(OC)c1,0,101,-1,-6,0,-2,102,124
CCN(CC)c1ccc(S(=O)(=O)N2CCCCC2)cc1NC(=O)C1CCC1,-1,84,3,3,0,5,.,.
COc1ccc(-c2nc3ccccc3n(CC(C)C)c2=O)cc1,-1,.,.,.,.,.,.,.
CC1(Oc2ccccc2-c2ccn[nH]2)CCN(Cc2ccc(OC(F)(F)F)cc2)C1 (stereo unspecified),0,.,.,.,.,.,.,.
CN(C)c1cc[n+](CCC(=O)Nc2cccc([N+](=O)[O-])c2N)cc1,1,101,-1,0,0,-3,.,.
O=C(c1cccnc1)N1CCN(c2ccc(Cl)cc2)CC1,1,44*,3,-2,2,0,111,89
Cc1[nH]nc2c1C(c1ccc(F)cc1)C(C#N)=C(N)O2 (stereo unspecified),-1,104,8,0,0,1,.,.
CCc1ccc(NC(=O)CSc2nnc(-c3ccccn3)n2C)cc1,-1,65*,15,-3,0,-9,89,91
COC(=O)C1=C(C)N(Cc2ccccc2)C(=NCc2ccccc2)N[C@H]1c1cccc(C(F)(F)F)c1,0,86,6,3,1,22*,.,.
O=C(/C=C/c1ccccc1[N+](=O)[O-])NCc1ccccc1Cl,-1,64*,4,-9,0,9,116,105
O=C(c1ccc(Cl)cc1)N1CCN(c2ccc(F)cc2)CC1,-1,71,6,2,0,5,89,103
CSc1ccc(NS(=O)(=O)c2ccc(-n3cnnn3)cc2)cc1,0,102,-6,.,0,-4,.,.
O=C(c1cccnc1)N1CCN(c2ccccc2Cl)CC1,.,97,-7,0,0,.,117,91
O=C(CNC(=O)C1COc2ccccc2O1)N/N=C\c1ccc(Cl)cc1 (stereo unspecified),0,120,1,6,0,-1,.,.
SMILES,Tb MetRS inh,Yeast superoxide,IDE inh,HDAC3 inhib,Efflux pump mplx,IDE act,CR mimetic CP,DHE counter
O=C(NCc1ccc(Cl)cc1)C1C2C=CC3(CN(Cc4cccnc4)C(=O)C13)O2 (stereo unspecified),0,110,2,1,0,-9,.,.
C=CCNC(=O)/C(C#N)=C\c1cc(Cl)c(O)c(OCC)c1,0,93,9,13,0,-12,.,.
COc1ccc(N2CCN(C(=O)c3cc(=O)c4ccc(C)cc4o3)CC2)cc1,-1,106,0,-4,0,-1,.,.
COc1cc2c(cc1OC)CN(C(=O)/C=C/c1cc(OC)c(OC)c(OC)c1)CC2,-1,63*,5,-5,1,6,97,98
CC(=O)c1cc(C)c(OC(=O)c2ccccc2)c(C)c1,0,.,.,.,.,4,.,.
Cc1sc(N)c(C(=O)c2ccccc2)c1C,-1,111,-3,11,0,.,.,.
NC(=O)c1ccccc1NS(=O)(=O)c1ccccc1,0,111,-1,-4,0,5,101,92
O=C(c1ccccc1)N1CCN(c2ccccc2F)CC1,0,98,-6,.,0,0,119,99
N#CC1=C(N)Oc2cc(N)ccc2C1c1ccsc1 (stereo unspecified),0,98,12,-5,0,4,.,.
O=C(NCC[C@@H]1CC[C@@H](NS(=O)(=O)c2ccccc2)[C@@H](CO)O1)c1cc(Cl)cc(Cl)c1,-1,.,.,.,.,.,.,.
O=C(NNC1CC(=O)N(c2ccccc2)C1=O)c1ccco1 (stereo unspecified),-1,100,2,?,0,0,.,.
C=CCn1cc(/C=N/NC(=O)COc2cccc3cccnc23)c2ccccc21,0,110,-2,2,0,0,.,.
Cc1ccc(/C=C2\SC(=S)N(CC3CCCO3)C2=O)o1 (stereo unspecified),0,109,7,6,0,-3,.,.
CCC(=O)c1ccc(OC(=O)c2cccs2)cc1,-1,90,-5,62*,0,7,.,.
O=C(O)C1CCCN1S(=O)(=O)c1ccc(F)cc1 (stereo unspecified),-2,104,0,0,0,0,96,91
Cc1cc(C)cc(NC(=O)CSc2nnc(CN3CCOCC3)n2C)c1,-1,90,10,-7,0,-15,.,.
COc1cc(SC)ccc1C(=O)N1CCN(c2ccccc2)CC1,0,94,-3,0,0,.,102,99
